Assay type in all cases: functional, organism-based
The subject of test [1] is Cryptococcus neoformans. As to the kind of experiment: Antifungal activity against Cryptococcus neoformans ATCC 90113 by modified NCCLS method. The method, boiled down: (§1)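 Broth microdilution following a modified NCCLS method. The inoculum was a subculture diluted in its incubation broth. Compounds were dissolved in DMSO, serially diluted in normal saline and tested in duplicate, at final concentrations starting at 50 µg/mL. Amphotericin B served as positive control, with media-only blanks. Turbidity was read at 630 nm before and after incubation. Percent growth was plotted against concentration to give IC50/MIC.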

Test [2] concerns Candida albicans. The experiment in a line: Antifungal activity against Candida albicans ATCC 90028 at 50 ug/mL by modified NCCLS method. The method, boiled down: as §1
The test system of test [3] is Cryptococcus neoformans. The experiment in a line: Antifungal activity against Cryptococcus neoformans ATCC 90113 at 50 ug/mL by modified NCCLS method. The method, boiled down: as §1
In test [4] the test system is Candida albicans. The experiment in a line: Antifungal activity against Candida albicans ATCC 90028 by modified NCCLS method. An outline of the steps: as §1

Converted amounts (≈) assume the structure as drawn. The source made the active and inactive calls.

Broadly, the IC50 is the concentration that inhibits the measured activity by half. As a reminder, the MIC is the smallest concentration in the dilution series that meets the test's criterion for growth inhibition. The low end stands for a more susceptible organism, the high end for a less susceptible organism.

`C[C@H]1[C@@H](Oc2ccc(O)cc2)O[C@@H]2O[C@]3(C)CC[C@H]4[C@H](C)CC[C@@H]1[C@@]24OO3` had an IC50 in test [1] of 0.087 µg/mL (≈ 0.231 µM). Besides, the result in test [2] and in test [3] was inactive.

As for `CCO[C@H]1O[C@@H]2O[C@@]3(C)CC[C@H]4[C@H](C)CC[C@@H]([C@H]1C)[C@@]24OO3` [ARTEMOTIL], the results for the IC50 in test [4] and in test [1] were 15 µg/mL (≈ 48 µM) and 0.085 µg/mL (≈ 0.272 µM), respectively. The minimal inhibitory concentration (MIC) came to 50 µg/mL (≈ 160 µM) in test [4] and 3.13 µg/mL (≈ 10 µM) in test [1].

With `C[C@H]1[C@@H](O)O[C@@H]2OC3(C)CC[C@H]4[C@H](C)CC[C@@H]1[C@@]24OO3` (single isomer, unassigned) [ARTENIMOL], the concentration for half-maximal inhibition (IC50) in test [4] came out at 9 µg/mL (≈ 31.7 µM). In test [1], this molecule gave an IC50 of 0.09 µg/mL (≈ 0.317 µM) and an MIC of 12.5 µg/mL (≈ 44 µM). Also, in test [2], the outcome was inactive.

In test [1], `C[C@H]1[C@@H](Oc2ccc(S)cc2)O[C@@H]2O[C@]3(C)CC[C@H]4[C@H](C)CC[C@@H]1[C@@]24OO3` displayed an IC50 of 0.31 µg/mL (≈ 0.79 µM). Also, the outcome in test [2] and in test [3] was inactive.

As for `C=C1[C@@H](OCCO)O[C@@H]2O[C@]3(C)CC[C@H]4[C@H](C)CC[C@@H]1[C@@]24OO3`, in test [1], it took 3 µg/mL (≈ 9.19 µM) to reach half-maximal inhibition (IC50). In addition, the outcome in test [2] and in test [3] was inactive.

For `CO[C@H]1O[C@@H]2OC3(C)CC[C@H]4[C@H](C)CC[C@@H]([C@H]1C)[C@@]24OO3` (single isomer, unassigned) [ARTEMETHER], in test [1], 0.6 µg/mL (≈ 2.01 µM) corresponded to half-maximal inhibition (IC50) and 25 µg/mL (≈ 83.8 µM) was the least that counted as inhibitory (MIC). Besides, the result in test [2] was inactive.

As to `C[C@H]1[C@@H](O[C@H]2CC[C@H](O)CC2)O[C@@H]2O[C@]3(C)CC[C@H]4[C@H](C)CC[C@@H]1[C@@]24OO3`, in test [1], the IC50 was 1 µg/mL (≈ 2.61 µM). Further, the outcome in test [2] and in test [3] was inactive.

As for `CCO[C@@H]1O[C@@H]2O[C@]3(C)CC[C@H]4[C@H](C)CC[C@@H]([C@H]1C)[C@@]24OO3` [ALPHA-ARTEETHER], the 50% inhibitory concentration (IC50) in test [4] came to 3 µg/mL (≈ 9.6 µM); in test [1], 0.045 µg/mL (≈ 0.144 µM). In addition, the MIC in test [1] was 1.56 µg/mL (≈ 4.99 µM). In addition, the result in test [2] was inactive.

As for `CC1=CO[C@@H]2O[C@]3(C)CC[C@H]4[C@H](C)CC[C@@H]1[C@@]24OO3` [ANHYDRODIHYDROARTEMISININ], in test [4], the IC50 is 7 µg/mL (≈ 26.3 µM) and the MIC came out at 50 µg/mL (≈ 188 µM). Besides, in test [1], the IC50 was determined as 0.045 µg/mL (≈ 0.169 µM) and 0.195 µg/mL (≈ 0.732 µM) was the least that counted as inhibitory (MIC).

`C[C@H]1[C@@H](OCCCCO)O[C@@H]2O[C@]3(C)CC[C@H]4[C@H](C)CC[C@@H]1[C@@]24OO3` showed an IC50 in test [1] of 0.6 µg/mL (≈ 1.68 µM). The outcome in test [2] and in test [3] was inactive.

In test [4], `C[C@@H]1[C@H](O)[C@@H](C)/C=C/C=C/C=C/C=C/C=C/C=C/C=C/[C@H](O[C@@H]2O[C@H](C)[C@@H](O)[C@H](N)[C@@H]2O)C[C@@H]2O[C@](O)(C[C@@H](O)C[C@@H](O)[C@H](O)CC[C@@H](O)C[C@@H](O)CC(=O)O[C@H]1C)C[C@H](O)[C@H]2C(=O)O` [AMPHOTERICIN B] showed an IC50 of 0.1 µg/mL (≈ 0.108 µM) and an MIC of 0.15 µg/mL (≈ 0.162 µM). Also, in test [1], the midpoint of inhibition, the IC50, lay at 0.35 µg/mL (≈ 0.379 µM) and it took 0.625 µg/mL (≈ 0.676 µM) to inhibit growth (MIC).

For the molecule `CC1=CO[C@@H]2O[C@]3(C)CC[C@H]4[C@H](C)CC[C@@H]1[C@@]24O3`, the values for the 50% inhibitory concentration (IC50) in test [4] and in test [1] were 30 µg/mL (≈ 120 µM) and 6 µg/mL (≈ 24 µM), respectively. Besides, the result in test [2] and in test [3] was inactive.

`C=C1C(=O)O[C@@H]2OC3(C)CC[C@H]4[C@H](C)CC[C@@H]1[C@@]24OO3` (single isomer, unassigned) [ARTEMISITENE] gave a half-inhibitory concentration (IC50) in test [1] of 0.045 µg/mL (≈ 0.161 µM). The result in test [2] and in test [3] was inactive.

In test [4], `C[C@@H]1CC[C@H]2[C@@H](C)C(=O)O[C@@H]3O[C@@]4(C)CC[C@@H]1[C@]32OO4` [ARTEMISININ] yielded a 50% inhibitory concentration (IC50) of 8 µg/mL (≈ 28.3 µM) and an MIC of 50 µg/mL (≈ 177 µM). In test [1], this molecule displayed a 50% inhibitory concentration (IC50) of 2 µg/mL (≈ 7.08 µM) and an MIC of 50 µg/mL (≈ 177 µM).

As for `C[C@H]1[C@@H](O[C@H]2CC[C@@H](O)CC2)O[C@@H]2O[C@]3(C)CC[C@H]4[C@H](C)CC[C@@H]1[C@@]24OO3`, the half-maximal inhibitory concentration (IC50) in test [1] came to 0.9 µg/mL (≈ 2.35 µM). Further, the outcome in test [2] and in test [3] was inactive.

In test [1], `CO[C@@H]1O[C@@H]2O[C@]3(C)CC[C@H]4[C@H](C)CC[C@@H]([C@H]1C)[C@@]24OO3` returned a half-inhibitory concentration (IC50) of 1.5 µg/mL (≈ 5.03 µM). Besides, the result in test [2] and in test [3] was inactive.

For the origin of these results see ChEMBL document CHEMBL1141787, “Antifungal activity of artemisinin derivatives” (J Nat Prod, 2005).
